# Reference: ChEMBL document CHEMBL1140818, “Triazole derivatives as non-nucleoside inhibitors of HIV-1 reverse transcriptase--structure-activity relationships and crystallographic analysis” (Bioorg Med Chem Lett, 2008)
# Key:
# [1] = test system: Human immunodeficiency virus 1; test: Antiviral activity against HIV1 in MT4 cells; format: functional, organism-based; details: Human immunodeficiency virus 1, MT4
# Procedure, shortened: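 HIV-1 infectivity assay in MT-4 cells over 5 days, with virus-induced cell death as the read-out. EC50 is the mean of at least two independent experiments.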
# [2] = Selectivity index, ratio of EC50 for MT4 cells to EC50 for HIV1; format: cell-based; details: human; for selectivity ratio: MT4 cells, read-out: Selectivity index; for Selectivity index: mt4
# Procedure, shortened: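 Ratio of the cytotoxicity EC50 to the antiviral EC50, both from the 5-day MT-4 assay with virus-induced cell death as the antiviral read-out. Values are means of at least two independent experiments.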
# [3] = Partition coefficient, log D of the compound; format: physicochemical; details: octanol/water
EC50 [1],logD [3],SMILES,selectivity ratio [2],Selectivity index [2]
2.85 µM,–,Clc1ccccc1-c1nnc(SCc2ccccc2)n1Cc1ccccc1,2.9,–
3.45 µM,–,Clc1cccc(Cl)c1CSc1nnc(-c2cccs2)n1Cc1ccccc1,1.7,–
1.7 µM,–,c1ccc(Cn2c(SCc3ccc4ccccc4c3)nnc2-c2cccs2)cc1,5.9,–
1.7 µM,–,Clc1cccc(CSc2nnc(-c3cccs3)n2Cc2ccccc2)c1,5.3,–
0.131 µM,–,Clc1ccccc1CSc1nnc(-c2ccsc2)n1Cc1ccccc1,62,–
> 100 µM,–,c1ccc(CSc2nnc(Cc3cccs3)n2Cc2ccccc2)cc1,–,Not Active
41.5 µM,–,c1ccc(Cn2c(SCc3ccncc3)nnc2-c2ccsc2)cc1,1,–
3.3 µM,–,Clc1ccc(CSc2nnc(-c3ccsc3)n2Cc2ccccc2)c(Cl)c1,2.9,–
10.5 µM,–,c1ccc(CSc2nnc(-c3ccccc3)n2Cc2ccccc2)cc1,1.1,–
1.1 µM,–,Clc1ccc(CSc2nnc(-c3cccs3)n2Cc2ccccc2)c(Cl)c1,7.7,–
–,–,c1ccc(Cn2c(SCc3ccccn3)nnc2-c2ccsc2)cc1,–,Not Active
51.1 µM,–,Clc1ccc(CSc2nnc(-c3ccsc3)n2Cc2ccccc2)cc1,≤ 1,–
23 µM,–,c1ccc(Cn2c(SCc3cccnc3)nnc2-c2ccsc2)cc1,2,–
23.5 µM,–,N#Cc1ccc(CSc2nnc(-c3cccs3)n2Cc2ccccc2)cc1,< 1,–
0.73 µM,–,Clc1cccc(CSc2nnc(-c3cccs3)n2Cc2ccccc2)c1Cl,9.1,–
23.5 µM,–,Cc1nnc(SCc2ccccc2)n1Cc1ccccc1,2,–
9.2 µM,–,c1ccc(CSc2nnc(-c3ccsc3)n2Cc2ccccc2)cc1,2,–
> 100 µM,–,CSc1nnc(-c2ccsc2)n1Cc1ccccc1,–,Not Active
8.3 µM,–,c1ccc(Cn2c(SCc3ccccn3)nnc2-c2cccs2)cc1,5,–
> 100 µM,–,CCCCCCSc1nnc(-c2ccsc2)n1Cc1ccccc1,–,Not Active
3.7 µM,3.5,c1ccc(CSc2nnc(-c3cccs3)n2Cc2ccccc2)cc1,8,–
4.6 µM,–,c1ccc(CSc2nnc(-c3ccco3)n2Cc2ccccc2)cc1,5.2,–
3 µM,–,COc1ccc(CSc2nnc(-c3cccs3)n2Cc2ccccc2)cc1,3.8,–
> 100 µM,–,Cn1c(SCc2ccccc2)nnc1-c1cccs1,–,Not Active
8.95 µM,–,Clc1ccc(Cl)c(CSc2nnc(-c3ccsc3)n2Cc2ccccc2)c1,1.6,–

EC50 [1],logD [3],SMILES,selectivity ratio [2],Selectivity index [2]
2.4 µM,–,Clc1ccc(CSc2nnc(-c3cccs3)n2Cc2ccccc2)cc1Cl,3.1,–
> 100 µM,–,c1ccc(CCSc2nnc(-c3ccsc3)n2Cc2ccccc2)cc1,–,Not Active
> 100 µM,–,CCCCCCSc1nnc(-c2cccs2)n1Cc1ccccc1,–,Not Active
0.44 µM,–,Clc1ccccc1CSc1nnc(-c2cccs2)n1Cc1ccccc1,35.2,–
4.7 µM,–,Clc1ccc(CSc2nnc(-c3ccsc3)n2Cc2ccccc2)cc1Cl,1.2,–
> 100 µM,–,CSc1nnc(-c2cccs2)n1Cc1ccccc1,–,Not Active
–,–,"O=C1Nc2ccc(Cl)cc2C(C#CC2CC2)(C(F)(F)F)O1 (single isomer, unassigned) [EFAVIRENZ]",> 6000,–
1.3 µM,–,Clc1cccc(CSc2nnc(-c3ccsc3)n2Cc2ccccc2)c1Cl,5,–
> 100 µM,–,N#Cc1ccc(CSc2nnc(-c3ccsc3)n2Cc2ccccc2)cc1,–,Not Active
2 µM,–,Clc1ccc(CSc2nnc(-c3cccs3)n2Cc2ccccc2)cc1,5.7,–
> 100 µM,–,c1ccc(CCn2c(SCc3ccccc3)nnc2-c2cccs2)cc1,–,Not Active
> 100 µM,–,Clc1ccc(Cn2c(SCc3ccccc3)nnc2-c2cccs2)cc1Cl,–,Not Active
> 100 µM,–,Clc1ccc(Cn2c(SCc3ccccc3)nnc2-c2cccs2)cc1,–,–
0.58 µM,–,c1ccc(Cn2c(SCc3ccc4ccccc4c3)nnc2-c2ccsc2)cc1,11.1,–
1.6 µM,–,Clc1cccc(CSc2nnc(-c3ccsc3)n2Cc2ccccc2)c1,6.3,–
> 100 µM,–,c1ccc(CSc2nnc(-c3cc4ccccc4s3)n2Cc2ccccc2)cc1,–,Not Active
4.8 µM,–,c1ccc(Cn2c(SCc3ccncc3)nnc2-c2cccs2)cc1,15,–
5.8 µM,–,COc1ccc(CSc2nnc(-c3ccsc3)n2Cc2ccccc2)cc1,1,–
> 100 µM,–,COc1ccc(Cn2c(SCc3ccccc3)nnc2-c2cccs2)cc1,–,Not Active
> 100 µM,–,Clc1cccc(Cl)c1CSc1nnc(-c2ccsc2)n1Cc1ccccc1,–,Not Active
> 100 µM,–,c1ccc(CSc2nnc(-c3cccs3)n2-c2ccccc2)cc1,–,Not Active
8.3 µM,–,c1ccc(Cn2c(SCc3cccnc3)nnc2-c2cccs2)cc1,6,–
28.5 µM,–,c1ccc(CCSc2nnc(-c3cccs3)n2Cc2ccccc2)cc1,≤ 1,–
1 µM,–,Clc1ccc(Cl)c(CSc2nnc(-c3cccs3)n2Cc2ccccc2)c1,7.9,–
